Laboratory results as given in ChEMBL document CHEMBL1134691, “3-Phenyl-5-acyloxymethyl-2H,5H-furan-2-ones: synthesis and biological activity of a novel group of potential antifungal drugs” (2001).
Converted amounts (≈) assume the structure as drawn.

What was measured:
Lichtheimia corymbifera [1] = assay: In vitro inhibition of Absidia corymbifera 272 growth for 24 hours.; format: functional
Outline: (§1)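 Filamentous isolates tested by microdilution per NCCLS M27-A in RPMI 1640 plus L-glutamine, buffered with 0.165 M MOPS to pH 7.0. Final inoculum 5 × 10^3 cfu/mL. Compounds in DMSO (final ≤2%), 2-fold series over 1000–0.24 µmol/L. Plates held at 35 °C and read visually after 24 and 48 h. MIC taken as 80% inhibition of control growth; determined twice in duplicate.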

Lichtheimia corymbifera [2] = assay: In vitro inhibition of Absidia corymbifera 272 growth for 48 hours.; format: functional; outline: as §1
Pichia kudriavzevii [3] = assay: Inhibition of Candida krusei ATCC 6258 growth for 24 hours in vitro.; format: functional
Outline: (§2)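 NCCLS M27-A broth microdilution in RPMI 1640 with L-glutamine and 0.165 M MOPS, pH 7.0. Isolates kept on Sabouraud dextrose agar. Inoculum 5 × 10^3 cfu/mL final. Compounds were diluted in DMSO (≤2% final) and tested in 2-fold dilutions of 1000–0.24 µmol/L. Incubation at 35 °C, OD540 read at 24 and 48 h. MIC = 80% growth inhibition versus control; assays run twice in duplicate.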

Pichia kudriavzevii [4] = assay: Inhibition of Candida krusei ATCC 6258 growth for 48 hours in vitro.; format: functional; outline: as §2
Pichia kudriavzevii [5] = assay: Inhibition of Candida krusei E28 growth for 24 hours in vitro.; format: functional; outline: as §2
Pichia kudriavzevii [6] = assay: Inhibition of Candida krusei E28 growth for 48 hours in vitro.; format: functional; outline: as §2
Aspergillus fumigatus [7] = assay: Inhibition of Aspergillus fumigatus 231 growth for 48 hours in vitro.; format: functional; outline: as §1
Clavispora lusitaniae [8] = assay: Inhibition of Candida lusitaniae 2446/I growth for 24 hours in vitro.; format: functional; outline: as §2
Clavispora lusitaniae [9] = assay: Inhibition of Candida lusitaniae 2446/I growth for 48 hours in vitro.; format: functional; outline: as §2
Candida parapsilosis [10] = assay: Inhibition of Candida parapsilosis ATCC 22019 growth for 24 hours in vitro.; format: functional; outline: as §2
Candida parapsilosis [11] = assay: Inhibition of Candida parapsilosis ATCC 22019 growth for 48 hours in vitro.; format: functional; outline: as §2
Candida albicans [12] = assay: Inhibition of Candida albicans ATCC 44859 growth for 24 hours in vitro.; format: functional; outline: as §2
Candida albicans [13] = assay: Inhibition of Candida albicans ATCC 44859 growth for 48 hours in vitro.; format: functional; outline: as §2
Candida albicans [14] = assay: Inhibition of Candida albicans ATCC 90028 for 24 hours in vitro.; format: functional; outline: as §2
Candida albicans [15] = assay: Inhibition of Candida albicans ATCC 90028 for 48 hours in vitro.; format: functional; outline: as §2
Candida tropicalis [16] = assay: Inhibition of Candida tropicalis 156 growth for 48 hours in vitro.; format: functional; outline: as §2
Nakaseomyces glabratus [17] = assay: Inhibition of Candida glabrata 20/I growth for 24 hours in vitro.; format: functional; outline: as §2
Nakaseomyces glabratus [18] = assay: Inhibition of Candida glabrata 20/I growth for 48 hours in vitro.; format: functional; outline: as §2
Candida tropicalis [19] = assay: Inhibition of Candida tropicalis 156 growth for 24 hours in vitro.; format: functional; outline: as §2
Trichosporon beigelii [20] = assay: Inhibition of Trichosporon beigelli 1188 for 24 hours in vitro.; format: functional
Outline: (§3)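 Microdilution following NCCLS M27-A. Medium: RPMI 1640 with L-glutamine, 0.165 M MOPS, pH 7.0. Final inoculum 5 × 10^3 cfu/mL. Compounds dissolved in DMSO, final ≤2%, serially halved from 1000 to 0.24 µmol/L. Incubated at 35 °C and read at 24 and 48 h. MIC defined as 80% inhibition of control growth; run twice in duplicate.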

Trichosporon beigelii [21] = assay: Inhibition of Trichosporon beigelli 1188 for 48 hours in vitro.; format: functional; outline: as §3
[22] = Inhibition of Trichophyton mentagrophytes 445 growth for 72 hours in vitro.; format: functional, Arthroderma benhamiae
Outline: (§4)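 Dermatophyte grown in MOPS-buffered (0.165 M, pH 7.0) RPMI 1640 containing L-glutamine, in an M27-A microdilution format. Inoculum 5 × 10^3 cfu/mL final. Compounds from DMSO stocks (≤2% final), 2-fold dilutions 1000–0.24 µmol/L. Incubated at 35 °C, growth judged visually at 72 and 120 h. MIC endpoint is 80% inhibition relative to control; measured twice in duplicate.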

[23] = Inhibition of Trichophyton mentagrophytes 445 growth for 120 hours in vitro.; format: functional, Arthroderma benhamiae; outline: as §4
Aspergillus fumigatus [24] = assay: Inhibition of Aspergillus fumigatus 231 growth for 24 hours in vitro.; format: functional; outline: as §1
[25] = Lichtheimia corymbifera, 48 h, read-out: MIC
[26] = Pichia kudriavzevii, 24 h, read-out: MIC
[27] = Aspergillus fumigatus, 48 h, read-out: MIC
[28] = Clavispora lusitaniae, 24 h, read-out: MIC
[29] = Clavispora lusitaniae, 48 h, read-out: MIC
[30] = Lodderomyces parapsilosis, ATCC 22019, 24 h, read-out: MIC
[31] = Lodderomyces parapsilosis, ATCC 22019, 48 h, read-out: MIC
[32] = Candida albicans, ATCC 44859, 24 h, read-out: MIC
[33] = Candida albicans, ATCC 44859, 48 h, read-out: MIC
[34] = Candida albicans, ATCC 90028, 24 h, read-out: MIC
[35] = Candida albicans, ATCC 90028, 48 h, read-out: MIC
[36] = Lichtheimia corymbifera, 24 h, read-out: MIC
[37] = Pichia kudriavzevii, ATCC 6258, 24 h, read-out: MIC
[38] = Pichia kudriavzevii, ATCC 6258, 48 h, read-out: MIC
[39] = Pichia kudriavzevii, 48 h, read-out: MIC
[40] = Nakaseomyces glabratus, 24 h, read-out: MIC
[41] = Nakaseomyces glabratus, 48 h, read-out: MIC
[42] = Candida tropicalis, 24 h, read-out: MIC
[43] = Trichosporon beigelii, 24 h, read-out: MIC
[44] = Trichosporon beigelii, 48 h, read-out: MIC
[45] = Trichophyton benhamiae, 72 h, read-out: MIC
[46] = Trichophyton benhamiae, 120 h, read-out: MIC
[47] = Aspergillus fumigatus, 24 h, read-out: MIC
[48] = Candida tropicalis, 48 h, read-out: MIC

MIC (Lichtheimia corymbifera [1]) [uM l-1]	MIC (Lichtheimia corymbifera [2]; [25]) [µM]	MIC (Pichia kudriavzevii [3]) [uM l-1]	MIC (Pichia kudriavzevii [5]; [26]) [µM]	MIC (Pichia kudriavzevii [6]) [uM l-1]	MIC (Aspergillus fumigatus [7]; [27]) [µM]	MIC (Clavispora lusitaniae [8]; [28]) [µM]	MIC (Clavispora lusitaniae [9]; [29]) [µM]	MIC (Candida parapsilosis [10]; [30]) [µM]	MIC (Candida parapsilosis [11]; [31]) [µM]	MIC (Candida albicans [12]; [32]) [µM]	MIC (Candida albicans [13]; [33]) [µM]	MIC (Candida albicans [14]; [34]) [µM]	MIC (Candida albicans [15]; [35]) [µM]	MIC (Candida tropicalis [16]) [uM l-1]	MIC (Lichtheimia corymbifera [1]; [36]) [µM]	MIC (Pichia kudriavzevii [3]; [37]) [µM]	MIC (Pichia kudriavzevii [4]; [38]) [µM]	MIC (Pichia kudriavzevii [6]; [39]) [µM]	MIC (Nakaseomyces glabratus [17]; [40]) [µM]	Structure (SMILES)	other results
5.36	62.5 (≈ 21.5 µg/mL)	2.68	7.81 (≈ 2.68 µg/mL)	5.36	7.81 (≈ 2.68 µg/mL)	3.91 (≈ 1.34 µg/mL)	7.81 (≈ 2.68 µg/mL)	7.81 (≈ 2.68 µg/mL)	15.6 (≈ 5.36 µg/mL)	1.95 (≈ 0.669 µg/mL)	3.91 (≈ 1.34 µg/mL)	3.91 (≈ 1.34 µg/mL)	7.81 (≈ 2.68 µg/mL)	5.36						CC(C)(C)C(=O)OCC1C=C(c2ccc(Cl)c(Cl)c2)C(=O)O1 (stereo in doubt; (-)2c)	MIC (Pichia kudriavzevii [4]): 10.73 uM l-1
	125 (≈ 38 µg/mL)		62.5 (≈ 19 µg/mL)		31.2 (≈ 9.51 µg/mL)	31.2 (≈ 9.51 µg/mL)	31.2 (≈ 9.51 µg/mL)	31.2 (≈ 9.51 µg/mL)	62.5 (≈ 19 µg/mL)	0.98 (≈ 0.298 µg/mL)	15.6 (≈ 4.76 µg/mL)	31.2 (≈ 9.51 µg/mL)	31.2 (≈ 9.51 µg/mL)		62.5 (≈ 19 µg/mL)	62.5 (≈ 19 µg/mL)	62.5 (≈ 19 µg/mL)	125 (≈ 38 µg/mL)	31.2 (≈ 9.51 µg/mL)	COc1ccc(C2=CC(COC(=O)C(C)(C)C)OC2=O)cc1 (configuration not stated)	MIC (Nakaseomyces glabratus [18]; [41]): 31.2 µM (≈ 9.51 µg/mL); MIC (Candida tropicalis [19]; [42]): 31.2 µM (≈ 9.51 µg/mL); MIC (Trichosporon beigelii [20]; [43]): 62.5 µM (≈ 19 µg/mL); MIC (Trichosporon beigelii [21]; [44]): 62.5 µM (≈ 19 µg/mL); MIC [22, 45]: 7.81 µM (≈ 2.38 µg/mL); MIC [23, 46]: 7.81 µM (≈ 2.38 µg/mL); MIC (Aspergillus fumigatus [24]; [47]): 7.81 µM (≈ 2.38 µg/mL); MIC (Candida tropicalis [16]; [48]): 62.5 µM (≈ 19 µg/mL)
	31.2 (≈ 12.4 µg/mL)		3.91 (≈ 1.55 µg/mL)		3.91 (≈ 1.55 µg/mL)	1.95 (≈ 0.775 µg/mL)	3.91 (≈ 1.55 µg/mL)	1.95 (≈ 0.775 µg/mL)	3.91 (≈ 1.55 µg/mL)	0.12 (≈ 0.0477 µg/mL)	1.95 (≈ 0.775 µg/mL)	1.95 (≈ 0.775 µg/mL)	3.91 (≈ 1.55 µg/mL)		15.6 (≈ 6.22 µg/mL)	3.91 (≈ 1.55 µg/mL)	7.81 (≈ 3.11 µg/mL)	7.81 (≈ 3.11 µg/mL)	0.98 (≈ 0.39 µg/mL)	O=C1OC(COC(=O)c2ccc(Cl)cc2)C=C1c1ccc(Cl)c(Cl)c1 (configuration not stated)	MIC (Nakaseomyces glabratus [18]; [41]): 0.98 µM (≈ 0.39 µg/mL); MIC (Candida tropicalis [19]; [42]): 1.95 µM (≈ 0.775 µg/mL); MIC (Trichosporon beigelii [20]; [43]): 1.95 µM (≈ 0.775 µg/mL); MIC (Trichosporon beigelii [21]; [44]): 7.81 µM (≈ 3.11 µg/mL); MIC [22, 45]: 0.98 µM (≈ 0.39 µg/mL); MIC [23, 46]: 0.98 µM (≈ 0.39 µg/mL); MIC (Aspergillus fumigatus [24]; [47]): 0.98 µM (≈ 0.39 µg/mL); MIC (Candida tropicalis [16]; [48]): 3.91 µM (≈ 1.55 µg/mL)
10.73		5.36		10.73										10.73						CC(C)(C)C(=O)OCC1C=C(c2ccc(Cl)c(Cl)c2)C(=O)O1 (single isomer, unassigned; (+))	MIC (Lichtheimia corymbifera [2]): 10.73 uM l-1; MIC (Pichia kudriavzevii [5]): 5.36 uM l-1; MIC (Aspergillus fumigatus [7]): 2.68 uM l-1; MIC (Clavispora lusitaniae [8]): 1.34 uM l-1; MIC (Clavispora lusitaniae [9]): 2.68 uM l-1; MIC (Candida parapsilosis [10]): 2.68 uM l-1; MIC (Candida parapsilosis [11]): 5.36 uM l-1; MIC (Candida albicans [12]): 0.67 µM (≈ 0.23 µg/mL); MIC (Candida albicans [13]): 1.34 uM l-1; MIC (Candida albicans [14]): 1.34 uM l-1; MIC (Candida albicans [15]): 2.68 µM (≈ 0.92 µg/mL); MIC (Nakaseomyces glabratus [17]): 0.67 µM (≈ 0.23 µg/mL); MIC (Nakaseomyces glabratus [18]): 1.34 uM l-1; MIC (Candida tropicalis [19]): 5.36 uM l-1; MIC (Trichosporon beigelii [20]): 2.68 uM l-1; MIC (Trichosporon beigelii [21]): 5.36 uM l-1; MIC [22]: 0.34 µM (≈ 0.117 µg/mL); MIC [23]: 0.67 uM l-1; MIC (Aspergillus fumigatus [24]): 1.34 uM l-1

Structure (SMILES)	MIC (Lichtheimia corymbifera [1]) [uM l-1]	MIC (Lichtheimia corymbifera [2]; [25]) [µM]	MIC (Pichia kudriavzevii [3]) [uM l-1]	MIC (Pichia kudriavzevii [5]; [26]) [µM]	MIC (Pichia kudriavzevii [6]) [uM l-1]	MIC (Aspergillus fumigatus [7]; [27]) [µM]	MIC (Clavispora lusitaniae [8]; [28]) [µM]	MIC (Clavispora lusitaniae [9]; [29]) [µM]	MIC (Candida parapsilosis [10]; [30]) [µM]	MIC (Candida parapsilosis [11]; [31]) [µM]	MIC (Candida albicans [12]; [32]) [µM]	MIC (Candida albicans [13]; [33]) [µM]	MIC (Candida albicans [14]; [34]) [µM]	MIC (Candida albicans [15]; [35]) [µM]	MIC (Candida tropicalis [16]) [uM l-1]	MIC (Lichtheimia corymbifera [1]; [36]) [µM]	MIC (Pichia kudriavzevii [3]; [37]) [µM]	MIC (Pichia kudriavzevii [4]; [38]) [µM]	MIC (Pichia kudriavzevii [6]; [39]) [µM]	MIC (Nakaseomyces glabratus [17]; [40]) [µM]	other results
CC(=O)N1CCN(c2ccc(OCC3COC(Cn4ccnc4)(c4ccc(Cl)cc4Cl)O3)cc2)CC1 (configuration not stated) [KETOCONAZOLE]		31.2 (≈ 16.6 µg/mL)		3.91 (≈ 2.08 µg/mL)		15.6 (≈ 8.31 µg/mL)	0.056 (≈ 0.0298 µg/mL)	0.11 (≈ 0.0585 µg/mL)	0.11 (≈ 0.0585 µg/mL)	0.11 (≈ 0.0585 µg/mL)	0.11 (≈ 0.0585 µg/mL)	0.11 (≈ 0.0585 µg/mL)	< 0.056	< 0.056		31.2 (≈ 16.6 µg/mL)	1.96 (≈ 1.04 µg/mL)	1.96 (≈ 1.04 µg/mL)	3.91 (≈ 2.08 µg/mL)		
